Results of several laboratories.
Lines come from different studies, so protocols differ.
Target: Tyrosine-protein kinase Yes (YES1, Homo sapiens, UniProt P07947)

| SMILES | effect on | method | tested at | remaining binding [%] |
| --- | --- | --- | --- | --- |
| C[C@H]1CCN(c2nccc(-c3cnn4ncccc34)n2)C1 | binding | – | 1 µM | 94 |
| C[C@@H](c1ccc(-n2cnc3c(N)ncnc32)cc1)N1CCc2nn(C)c(Cc3ccccc3)c2C1=O | binding | competition with immobilised ligand | 0.1 µM | 74 |
| CN(C)c1nccc(-c2cnn3ncccc23)n1 | binding | – | 1 µM | 78 |
| O=C(Nc1c[nH]nc1C(=O)NC1CCNCC1)c1cc(F)cc(F)c1 | binding | competition with immobilised ligand | 1 µM | 100 |
| Nc1ncc2c(n1)-c1c([nH]c3ccc(C#CC4CC4)cc13)CCCC2 | binding | competition with immobilised ligand | 1 µM | 100 |
| Cc1cnn2ncc(-c3ccnc(N(C)C)n3)c2c1 | binding | – | 1 µM | 100 |
| O=C(c1ccc(Nc2ncc(Cl)c(-c3ccc(Cl)s3)n2)cc1)N1CCC(N2CCCC2)CC1 | binding | competition with immobilised ligand | 1 µM | 55 |
| Cc1nc(C2CCN(C(=O)c3ccc(OC(F)(F)F)cc3N)CC2)c2ncc(N3CCN(C)CC3)cc2n1 | cell-free assay | competition with immobilised ligand | 1 µM | 100 |
| O=C(NCCCN1CCOCC1)c1ccc(Nc2ncc(Cl)c(-c3ccc(Cl)s3)n2)cc1 | binding | competition with immobilised ligand | 1 µM | 76 |
| Cc1ccc(-n2nc(C(C)(C)C)cc2NC(=O)Nc2ccc(-n3c(N)c(C(N)=O)c4nc5ccc(NCCCN)cc5nc43)cc2)cc1 | cell-free assay | competition with immobilised ligand | 1 µM | 1.9 |
| COc1ncc2cc3ccccc3nc2c1C#N | cell-free assay | competition with immobilised ligand | 5 µM | 100 |
| O=C(N[C@H]1CCCCC/C=C\C2C[C@@]2(C(=O)O)NC(=O)[C@@H]2C[C@@H](Oc3ccncc3)CN2C1=O)OC1CCCC1 (stereo partly shown) | binding | competition with immobilised ligand | 1 µM | 100 |
| COc1ccnn2ncc(-c3ccnc(N(C)C)n3)c12 | binding | – | 1 µM | 100 |
| FC(F)(F)Oc1cccc(-c2cnc3ccc(-c4ccncc4)nn23)c1 | binding | competition with immobilised ligand | 5 µM | 81 |
| COc1ccc2cc(OCC3(C(=O)O)CN(C(=O)c4ccc(F)cc4)C3)ccc2c1 | cell-free assay | competition with immobilised ligand | 1 µM | 100 |
| COc1cnc(Nc2cccc(S(N)(=O)=O)c2)nc1N1CCN(c2ccccc2)CC1 | binding | competition with immobilised ligand | 1 µM | 89 |
| CN1CCN(c2ccc(Nc3nccc(-c4ccccc4)n3)cc2C(F)(F)F)CC1 | binding | – | 10 µM | 56 |
| CN(C)c1ncnc(-c2ccc3nc(Nc4cc(CN5CCN(C(=O)CC(F)(F)F)CC5)ccn4)[nH]c3c2)c1Cl | cell-free assay | competition with immobilised ligand | 1 µM | 76 |
| CN(C)c1ncc(F)c(-c2cnn3ncccc23)n1 | binding | – | 1 µM | 78 |
| O=C(NCc1ncc(C(F)(F)F)cc1Cl)c1ccc2c(c1)C1(CCS(=O)(=O)CC1)[C@H](C1CC1)N2S(=O)(=O)c1ccc(F)cc1 | cell-free assay | competition with immobilised ligand | 1 µM | 90 |
| C=CC(=O)N1CCC(C(=O)NCC(=O)N2CCN(c3nc(-c4cnc(N)nc4C(F)F)nc(N4CCOCC4)n3)CC2)CC1 | binding | competition with immobilised ligand | 1 µM | 97 |
| Cc1c(NC(=O)c2cc(C(N)=O)nc3cc(F)ccc23)c(C(F)(F)F)nn1Cc1ccc(C#N)cc1 | cell-free assay | competition with immobilised ligand | 1 µM | 66 |
| N[C@@H]1CCN(c2nccc(-c3cnn4ncccc34)n2)C1 | binding | – | 1 µM | 100 |
| CSc1cccnc1N1CCN(Cc2nc3ccccc3[nH]2)CC1 | cell-free assay | competition with immobilised ligand | 1 µM | 100 |
| O=C(c1ccc(Nc2ncc(Cl)c(-c3cc4ccccc4s3)n2)cc1)N1CCC(N2CCCC2)CC1 | binding | competition with immobilised ligand | 1 µM | 71 |
